SMILES strings stand for the structures. Calls of active or inactive are those of the source.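 How the source made its calls, unless noted: active means potentiation averaged over duplicate wells exceeding buffer-only control mean by more than 3 SD; inactive means the rest.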

The values below come from PubChem BioAssay.

Assay [1] can be described thus: nonspecific flux increase, KCNQ1-free cells – parental CHO cells, counter-screen for KCNQ1 potentiator project (AID 493006;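 active means duplicate-averaged activation above buffer control mean plus 5 SD of those controls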;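 on activation: fluorescence ratio of max minus min over baseline after K+ and Tl+ depolarization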). Particulars: parental CHO-K1 cells, FluxOR thallium flux, at 10 µM; active compounds read high. A digest of the protocol:
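Material: untransfected host CHO-K1 cells with FluxOR thallium dye. Timing: overnight 37 °C plating, 90 min RT dye, 20 min compound. Detection: kinetic FluxOR fluorescence, 10 s baseline, 110 s after stimulus. Read-out basis: max-minus-min fluorescence over baseline, percent of buffer-to-R-L3 span. Replicates: duplicate wells per compound, percent values averaged.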

The target in assay [2] is Potassium voltage-gated channel subfamily KQT member 1 (Homo sapiens) (UniProt P51787). Put plainly: enhancement of KCNQ1 channel thallium flux – FluxOR thallium flux, CHO cells, duplicates, confirmation (AID 493007).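 On outcome: cells depolarized by a potassium plus thallium sulfate stimulus after compound.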 As to conditions: KCNQ1 cell line, FluxOR thallium flux fluorescence, at 10 µM; active compounds read high, % of reference activator effect, buffer zero. A digest of the protocol: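 Test system – KCNQ1-expressing CHO cell line · Incubation – FluxOR dye loading 90 min, compound exposure 20 min, room temperature · Detection – FluxOR Tl+ flux fluorescence, 10 s baseline plus 110 s recording · Controls – buffer-only wells as 0% and R-L3 activator as 100%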

For assay [3], the target named is Potassium voltage-gated channel subfamily KQT member 2 (Rattus norvegicus) (UniProt O88943). Briefly: KCNQ2 thallium flux enhancement – KCNQ2-CHO-K1 cells, selectivity assay for KCNQ1 potentiator project (AID 493009;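 active means mean duplicate potentiation above the buffer control mean plus 5 SD of buffer wells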;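 further: assay conditions were tuned for KCNQ1 rather than KCNQ2 modulators; signal is max minus min fluorescence divided by baseline after thallium stimulus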). Particulars: FluxOR thallium flux fluorescence, at 10 µM; active compounds read high, scaled: buffer 0, activator control 100.
Assay [4] concerns the target Potassium voltage-gated channel subfamily KQT member 1 (Homo sapiens) (UniProt P51787). Put plainly: KCNQ1 activators by electrophysiology – IonWorks patch clamp, KCNQ1-CHO cells, orthogonal assay for KCNQ1 potentiator project, confirmation (AID 493184;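 active means current rise at least 3 SD above the untreated control mean in each of two repeat wells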). As to conditions: automated patch clamp current, at 10 µM; active compounds read high. In outline:
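Read-out: Percent current increase versus pre-compound level | Assay system: CHO cells carrying KCNQ1 | Measured by: Automated perforated-patch electrophysiology | Medium: External bath solution at pH 7.4 | Dosing: One dose, 10 µM final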

Chain of Potassium voltage-gated channel subfamily KQT member 1 (Homo sapiens) (P51787 whole entry, looked up): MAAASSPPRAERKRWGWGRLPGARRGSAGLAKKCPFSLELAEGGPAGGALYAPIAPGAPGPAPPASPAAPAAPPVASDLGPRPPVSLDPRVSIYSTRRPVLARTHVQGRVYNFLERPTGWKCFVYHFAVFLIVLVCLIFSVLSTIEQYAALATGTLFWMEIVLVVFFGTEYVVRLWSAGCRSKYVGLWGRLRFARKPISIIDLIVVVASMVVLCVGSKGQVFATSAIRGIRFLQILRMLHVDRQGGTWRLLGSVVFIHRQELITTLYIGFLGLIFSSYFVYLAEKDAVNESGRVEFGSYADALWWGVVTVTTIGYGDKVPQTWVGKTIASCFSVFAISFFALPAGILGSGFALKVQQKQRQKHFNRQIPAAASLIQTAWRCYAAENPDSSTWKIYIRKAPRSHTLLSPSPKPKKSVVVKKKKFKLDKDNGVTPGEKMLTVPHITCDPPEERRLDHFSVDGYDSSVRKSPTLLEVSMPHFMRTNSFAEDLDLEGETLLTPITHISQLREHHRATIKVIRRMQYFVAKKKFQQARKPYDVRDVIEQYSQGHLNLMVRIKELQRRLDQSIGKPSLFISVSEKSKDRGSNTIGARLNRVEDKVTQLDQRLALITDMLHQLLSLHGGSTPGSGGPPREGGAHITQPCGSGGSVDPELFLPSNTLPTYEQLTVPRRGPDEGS
Chain of Potassium voltage-gated channel subfamily KQT member 2 (Rattus norvegicus) (O88943 whole entry, looked up): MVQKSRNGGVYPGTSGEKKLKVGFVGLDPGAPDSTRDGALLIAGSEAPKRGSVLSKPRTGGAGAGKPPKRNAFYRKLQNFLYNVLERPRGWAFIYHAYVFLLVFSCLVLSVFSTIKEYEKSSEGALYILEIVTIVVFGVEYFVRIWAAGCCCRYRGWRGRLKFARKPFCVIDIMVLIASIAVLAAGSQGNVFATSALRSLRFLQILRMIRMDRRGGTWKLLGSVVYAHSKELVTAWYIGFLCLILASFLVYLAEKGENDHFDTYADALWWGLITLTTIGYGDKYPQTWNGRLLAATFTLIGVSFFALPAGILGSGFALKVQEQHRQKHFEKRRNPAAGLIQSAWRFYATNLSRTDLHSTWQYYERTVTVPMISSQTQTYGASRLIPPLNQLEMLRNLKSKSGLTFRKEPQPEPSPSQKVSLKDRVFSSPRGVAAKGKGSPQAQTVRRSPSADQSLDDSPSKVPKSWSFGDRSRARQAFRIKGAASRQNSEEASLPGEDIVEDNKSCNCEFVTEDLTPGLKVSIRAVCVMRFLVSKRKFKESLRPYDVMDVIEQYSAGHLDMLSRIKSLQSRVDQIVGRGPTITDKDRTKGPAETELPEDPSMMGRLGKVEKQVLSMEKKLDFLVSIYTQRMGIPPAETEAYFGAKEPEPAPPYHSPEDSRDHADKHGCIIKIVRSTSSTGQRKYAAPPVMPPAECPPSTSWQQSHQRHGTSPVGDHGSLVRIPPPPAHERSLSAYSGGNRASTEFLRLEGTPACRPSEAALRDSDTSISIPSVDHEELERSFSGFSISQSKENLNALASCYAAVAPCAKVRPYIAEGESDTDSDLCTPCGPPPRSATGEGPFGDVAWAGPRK

Regarding `C/C(=C/CCC(C)[C@H]1CC[C@@]2(C)C3=C(CC[C@]12C)[C@@]1(C)CCC(=O)C(C)(C)[C@@H]1CC3)C(=O)O` (stereo not given in full), the activation in assay [1] was 829% (active). Also, the potentiation is 298% (active) in assay [2] and 680% (active) in assay [3]. In assay [4], the outcome was inactive.

Take `CCCN1CCC(NC(=S)Nc2cccc(Cl)c2Cl)CC1`: the result in assay [1], in assay [2], in assay [3] and in assay [4] was inactive.

Consider `O=C(NC(=S)Nc1ccccc1N1CCCC1)c1ccc([N+](=O)[O-])cc1`, for which the activation in assay [1] was 161% (active). Also, the potentiation in assay [2] was 100% (active); in assay [3], 218% (active). In assay [4], the result was inactive.

With `O=C(c1cc([N+](=O)[O-])cc([N+](=O)[O-])c1)N1CCCc2ccccc21`, the result in assay [1], in assay [2], in assay [3] and in assay [4] was inactive.

As for `Fc1cccc2sc(Nc3nnc(-c4ccco4)o3)nc12`, in assay [1], the activation is 354% (active). For the same molecule, the potentiation is 100% (active) in assay [2] and 381% (active) in assay [3]. Further, the result in assay [4] was inactive.

As to `O=c1c2ccc(Cl)cc2nc(-c2ccc([N+](=O)[O-])cc2)n1O`, in assay [1], the activation is 345% (active). Besides, the results for the potentiation in assay [2] and in assay [3] were 90.5% (active) and 428% (active), respectively. Besides, the outcome in assay [4] was inactive.

Regarding `O=C1C=C(NCc2ccccc2)c2ccccc2C1=O`, the activation in assay [1] was 140% (active). In addition, the potentiation in assay [2] was 24% (active). Also, the outcome in assay [3] and in assay [4] was inactive.

Consider `COc1ccc(C(=O)c2cc([N+](=O)[O-])ccc2N2CCOCC2)cc1`, for which the result in assay [1], in assay [2], in assay [3] and in assay [4] was inactive.

Regarding `COc1cc(CN2CCC(C)CC2)ccc1OCc1ccccc1`, the activation in assay [1] is 292% (active). Also, the potentiation in assay [2] was 90% (active); in assay [3], 300% (active). Further, the result in assay [4] was inactive.

Regarding `O=C(CNCC1CCCCC1)Nc1ccc(OC(F)(F)F)cc1`, the result in assay [1], in assay [2], in assay [3] and in assay [4] was inactive.

As for `O=C(O)c1c2c(nc3ccccc13)/C(=C/c1cccc([N+](=O)[O-])c1)CCC2`, the activation in assay [1] was 172% (active). Moreover, the potentiation in assay [2] is 64% (active); in assay [3], 199% (active). For the same molecule, the outcome in assay [4] was inactive.

As for `O=C(Nc1ccc(Cl)cn1)c1cccc(S(=O)(=O)N2CCOCC2)c1`, the result in assay [1], in assay [2], in assay [3] and in assay [4] was inactive.

Consider `COc1cc(C2C(C#N)=C(N)Oc3cc(O)ccc32)cc2c1OCO2` (stereo not given), for which the result in assay [1], in assay [2], in assay [3] and in assay [4] was inactive.

`CCC1CCCCN1S(=O)(=O)c1ccc(NC(=O)c2cccnc2)cc1` (stereo not given): the result in assay [1], in assay [2], in assay [3] and in assay [4] was inactive.

`C=CCn1c(O)c(N=NC(=S)Nc2cccc(OC)c2)c2ccccc21`: the activation in assay [1] was 186% (active). Further, the values for the potentiation in assay [2] and in assay [3] were 85.5% (active) and 271% (active), respectively. Moreover, the result in assay [4] was inactive.

Turning to `O=C(CC1(O)C(=O)N(C/C=C/c2ccccc2)c2ccccc21)c1ccccn1` (stereo not given), the result in assay [1], in assay [2], in assay [3] and in assay [4] was inactive.

For the molecule `CN(Cc1cn[nH]c1-c1ccc2c(c1)OCO2)C1CCOCC1`, the result in assay [1], in assay [2], in assay [3] and in assay [4] was inactive.

Regarding `S=C1NC2(CCCCC2)Cc2ccccc21`, the result in assay [1], in assay [2], in assay [3] and in assay [4] was inactive.

Regarding `COc1ccc(CCC(=O)NCCOc2ccc(C)cc2)cc1`, the outcome in assay [1], in assay [2], in assay [3] and in assay [4] was inactive.

With `Cn1c(O)c(N=Nc2nc(-c3ccccc3)cs2)c2ccccc21`, in assay [1], the activation is 510% (active). The potentiation in assay [2] is 385% (active); in assay [3], 677% (active). Further, the result in assay [4] was inactive.

With `CC1CCN(C(=S)NC(=O)c2ccc(C(C)(C)C)cc2)CC1`, the activation in assay [1] was 165% (active). Further, the potentiation was 85.5% (active) in assay [2] and 284% (active) in assay [3]. In assay [4], the result was inactive.

As for `Cc1ccc(F)cc1S(=O)(=O)NCc1ccc(N2CCN(C)CC2)cc1`, the result in assay [1], in assay [2], in assay [3] and in assay [4] was inactive.

Turning to `COC(=O)c1cccc(NC(=O)CSc2nncn2-c2ccccn2)c1`, the result in assay [1], in assay [2], in assay [3] and in assay [4] was inactive.

In the case of `O=C(COC(=O)c1cc(S(=O)(=O)N2CCOCC2)ccc1O)NCCc1ccccc1`, the result in assay [1], in assay [2], in assay [3] and in assay [4] was inactive.

As for `Cc1ccc(C)c(/C=C/C(=O)c2ccccc(=O)c2O)c1`, in assay [1], the activation is 194% (active). For the same molecule, the potentiation in assay [2] was 118% (active); in assay [3] it was 333% (active). Also, the outcome in assay [4] was inactive.

As for `CSc1nc2sc3c(c2c(=S)[nH]1)CC(C)(C)OC3`, the activation in assay [1] is 528% (active). The potentiation in assay [2] was 298% (active); in assay [3], 652% (active). The result in assay [4] was inactive.

In the case of `O=C1NN(c2ccccc2)C(=O)/C1=C\c1cccc(OC(=O)c2cccs2)c1`, the activation in assay [1] is 187% (active). Also, the potentiation was 61.5% (active) in assay [2] and 202% (active) in assay [3]. Further, the result in assay [4] was inactive.

With `Nc1nc(-c2ccccc2)c(N=Nc2ccccc2Cl)s1`, in assay [1], the activation is 488% (active). Moreover, the potentiation in assay [2] was 168% (active); in assay [3], 416% (active). The outcome in assay [4] was inactive.

Consider `COc1ccc(C(=O)CC(=O)C(=O)Nc2ccccc2Cl)cc1`, for which the activation in assay [1] is 139% (active). Moreover, in assay [2], the potentiation is 25% (active). Besides, the result in assay [3] and in assay [4] was inactive.

With `O=S(=O)(c1cc(F)cc(F)c1)N1CCN(c2ncccn2)CC1`, the result in assay [1], in assay [2], in assay [3] and in assay [4] was inactive.
